proCasp3 act: activators of human procaspase-3 D3A mutant, primary screen, biochemical, absorbance, PC-3 D3A mutant, single concentration | 330,000 compounds, 0.11% hits | Caspase-3 (Homo sapiens), P42574 | recombinant procaspase-3 D3A, Ac-DEVD-pNA absorbance 405 nm | activation, % at 8.5 µM;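 active means activation above the mean of all tested compounds plus 3 SD, cut at about 21% in these data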;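 further: 0% = DMSO alone and 100% = DMSO wells spiked with extra 5 µM PC-3 D3A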
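Assay system – Procaspase-3 D3A mutant, all three cleavage aspartates alanine · Controls – DMSO-only low control, 5 µM PC-3 D3A high control · Schedule – 1 h compound preincubation, 2 h substrate hydrolysis at 25 °C · Signal – 405 nm absorbance of p-nitroaniline, reads at 0 and 120 min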
Hep lipid drop: inhibitors of hepatocyte lipid droplet formation, primary screen, imaging, high-throughput imaging, BODIPY stain; AML12 mouse hepatocytes, oleate lipid droplets; inhibition, % at 6.5 µM; 240,000 compounds, 0.4% hits; AID 1656, 2009;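 active means lipid droplet intensity inhibited by at least 50%, with more than 500 cells counted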
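Material – mouse AML12 hepatocyte cell line, fixed after treatment · Compound dosing – one dose, 6.5 µM compound · Times – compound with oleate, overnight · Measured by – Image-based BODIPY and DAPI two-channel analysis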
GRK2 aptamer HTS: compounds blocking aptamer binding on GRK2 – biochemical, human GRK2, bead flow cytometry, HTS, primary screen. Beta-adrenergic receptor kinase 1 (Homo sapiens), P25098. FAM-aptamer displacement from GRK2. inhibition of aptamer binding, % at 10 µM. 330,000 compounds, 0.59% hits. AID 488847, 2010;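 active means inhibition of aptamer binding above 40%, roughly 3 SD of noise, on plates passing a quality check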;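 further: median bead fluorescence of bound FAM aptamer so fluorescent compounds give negative values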
proCasp7 act: procaspase-7 activators, primary screen, counter-screen for procaspase-3 activator project, biochemical, absorbance, HTS, human | Caspase-7 (Homo sapiens), P55210 | 330,000 compounds, 0.093% hits | AID 463210, 2010 | activation, % at 8.5 µM | recombinant procaspase-7, Ac-DEVD-pNA absorbance 405 nm; D23A/D198A/D206A triple mutant, cannot self-cleave; scale: DMSO 0, 5 µM enzyme 100;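 active means percent activation above the screen-wide mean plus 3 SD, cut at about 25% in these data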
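System: Procaspase-7 triple mutant (PC-7 D3A); measure: % activation from two-timepoint absorbance difference, scaled to controls; times: 1 h compound preincubation, 2 h substrate cleavage, 25 °C; also added: Ac-DEVD-pNA substrate, 400 µM as added; measured by: Epi-absorbance of released pNA at 405 nm, two timepoints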
VLA-4 inh: inhibition in human VLA-4 binding assay, primary screen, VLA-4 allosteric modulator project, MLPCN library, flow cytometry, VLA-4 expressing cells | inhibition, % (about 7 µM as worked out from the volumes in the protocol) | AID 2557, 2010 | Integrin alpha-4 (Homo sapiens), P13612 | ligand binding flow cytometry | 330,000 compounds, 0.2% hits; in the data active means inhibition above about 50%
JMJD2C inh: inhibitors of GASC-1 histone demethylase, primary screen, biochemical, fluorescence, DELFIA europium | 330,000 compounds, 0.069% hits | GST-JMJD2C(1-420) H3K9me3 demethylation | inhibition, % at 2.35 µM;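 active means more than half of a compound's replicate wells show inhibition beyond 50%, single wells judged on their own value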;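 further: signal counts dimethyl H3K9 product captured on neutravidin plate; 0% = median of DMSO wells and 100% = 0.3 times that DMSO median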
Target sequence (Q9H3R0 1-420 limits assumed): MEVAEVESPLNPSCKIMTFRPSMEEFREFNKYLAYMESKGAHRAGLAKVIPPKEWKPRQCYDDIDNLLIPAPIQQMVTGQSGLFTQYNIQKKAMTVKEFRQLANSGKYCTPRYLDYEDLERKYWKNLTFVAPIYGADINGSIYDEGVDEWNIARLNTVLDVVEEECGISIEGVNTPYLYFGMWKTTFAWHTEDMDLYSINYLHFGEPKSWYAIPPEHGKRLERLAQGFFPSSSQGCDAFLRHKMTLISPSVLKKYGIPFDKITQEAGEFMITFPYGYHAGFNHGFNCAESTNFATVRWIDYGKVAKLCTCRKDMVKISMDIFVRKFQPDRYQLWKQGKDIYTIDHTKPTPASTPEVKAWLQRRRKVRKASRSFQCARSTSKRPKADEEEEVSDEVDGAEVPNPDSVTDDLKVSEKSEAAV
PC3 dual counter: procaspase-3 activators, counter-screen for dual procaspase-3/7 activator project, biochemical, absorbance, PC-3 D3A mutant, human. activation, % at 8.5 µM. recombinant PC-3 D3A, Ac-DEVD-pNA absorbance 405 nm; aspartates 9, 28, 175 changed to alanine; 100% = enzyme control. shares compounds with proCasp7 act. 290 tested, under 10 active;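 active means mean percent activation across triplicates above a set limit taken from the earlier primary procaspase-3 screen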;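 further: 0% = DMSO wells and 100% = DMSO wells with 5 µM added PC-3 D3A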
Procasp7 act: activation of procaspase-7 enzyme – biochemical, absorbance, human, dual procaspase-3/-7 activator project, confirmation. shares compounds with proCasp7 act. activation, % at 8.5 µM. 290 tested, under 10 active. recombinant procaspase-7, Ac-DEVD-pNA absorbance 405 nm; D23A/D198A/D206A mutant that cannot self-cleave;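 active means mean activation above a set limit carried over from the earlier primary screen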;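 further: 0% = DMSO only and 100% = DMSO with added 5 µM PC-7 enzyme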
The depositor's hits bear a star; i = inactive; . = not tested or not shown. Most compounds without a hit are left out; they make up all but 1.3% or so of the library.

SMILES	proCasp3 act	Hep lipid drop	GRK2 aptamer HTS	proCasp7 act	VLA-4 inh	JMJD2C inh	PC3 dual counter	Procasp7 act
COc1ccc(C(=O)N/N=C/c2ccc(N(C)c3ccccc3)cc2)cc1	41*	.	1	44*	4	-3	-28	-37
COc1cccc(NC(=O)c2ccnc(N3CCC(C(=O)NCc4cc(OC)ccc4OC)CC3)c2)c1	3	-2	2	33*	i	3	6	9
COCCCN1C(=O)C(=O)/C(=C(/O)c2ccc(S(=O)(=O)N3CCCCC3)cc2)C1c1ccc(O)c(OC)c1 (stereo unspecified)	4	-1	0	0	-3	5	.	.
COc1ccc(CNC(=O)C2CCN(c3cc(C(=O)Nc4cccc(OC)c4)ccn3)CC2)cc1	6	-64	0	53*	28	19	0	4
CCOc1ccc(NS(=O)(=O)c2ccc(N)cc2)cc1	-1	-5	0	18	12	-8	.	.
Cc1c(NC(=O)COC(=O)C(c2ccc(Cl)cc2)C(C)C)c(=O)n(-c2ccccc2)n1C (stereo unspecified)	-5	-2	0	2	-7	6	.	.
Cc1cccc(C2=NN(c3ccccc3)[C@H](CO)[C@H]2c2ccccc2)c1	20	.	2	35*	.	.	-31	-34
N#CCNC(=O)c1nn2c(C(F)(F)F)cc(-c3ccccc3)nc2c1Br	-10	1	0	26*	7	7	0	1
CC(C)(C)OC(=O)N1Cc2ccccc2C[C@H]1C(=O)NCC(=O)Nc1ccc2c(c1)OCCO2	14	-12	3	-6	-101	-7	.	.
COc1ccccc1OCc1nnc(SCC(=O)Nc2ccc(C)cc2)n1C	7	.	3	-4	-4	1	.	.
CCOCc1cnc(C)nc1NCC(=O)c1c(C)[nH]c2cc(C)ccc12	-11	3	0	6	3	1	.	.
Cc1ccc2c(n1)sc1c(-c3ccccc3)c(C#N)c(N)nc12	79*	.	2	44*	-8	12	-30	-36
COc1ccccc1NC(=O)Nc1cccc(NC(C)=O)c1	2	-8	4	74*	-1	5	2	0
CCOc1ccccc1N=Cc1c(O)c2ccccc2oc1=O	21	0	0	35*	10	-2	-30	-34
C=CCc1c(C)nc(-c2ccccc2)nc1N/N=C(\C)c1ccccc1	0	0	0	-4	4	-8	.	.
CCN1C(c2ccccc2)=C(c2ccccc2)S/C1=C\C=C1/SC(=S)N(C)C1=O	5	.	33	-1	i	45	.	.
Cc1cccc(-c2cc3nc(-c4ccccc4)cc(N4CCC5(CC4)OCCO5)n3n2)c1	17	1	0	30*	0	-20	-28	-34
COc1ccc(Cl)cc1NC(=O)CN(C)C(=O)c1sccc1-c1ccccc1	5	.	2	-7	-12	11	.	.
COCC(=O)Nc1cccc(Br)c1	5	13	0	26*	4	-7	3	-3

Source: PubChem BioAssay (several laboratories)
